ChEMBL document CHEMBL1121363, “DNA intercalating compounds as potential antitumor agents. 2. Preparation and properties of 7H-pyridocarbazole dimers” (1980)

How the values were obtained:
Calf thymus DNA [1] = experiment: Dimer binding constant for DNA of calf thymus at pH 5.; type: nucleic-acid assay; conditions: Bos taurus
Summary of the method: (§1)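 Fluorimetric competition: calf thymus DNA (B = 1.6 × 10⁻⁶ M base pairs) with ethidium dimer (6.4 × 10⁻⁷ M) equilibrated 24 h with varied dimer concentrations, 20 °C. Buffers: 0.2 M sodium acetate pH 5, or 0.1 M NaCl/0.1 M Tris-HCl pH 7.4. Ex 540/em 610 nm. Displacement curve fitted to McGhee–von Hippel equations using n set by ethidium bromide competition, giving Kap.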

Calf thymus DNA [2] = experiment: Dimer binding constant for DNA of calf thymus at pH 7.4; type: nucleic-acid assay; conditions: Bos taurus; summary of the method: as §1
Calf thymus DNA [3] = experiment: Displacement of ethidium from DNA of calf thymus at pH 5; type: nucleic-acid assay; conditions: Bos taurus
Summary of the method: (§2)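 Ethidium dimer (6.4 × 10⁻⁷ M) pre-bound to calf thymus DNA (1.6 × 10⁻⁶ M base pairs), 24 h equilibration with competing dimer, 20 °C, in 0.2 M sodium acetate pH 5 or 0.1 M NaCl/0.1 M Tris-HCl pH 7.4. Fluorescence ex 540, em 610 nm. rf50 = ratio of total dimer to DNA base pairs displacing 50% of bound ethidium dimer.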

Calf thymus DNA [4] = experiment: Displacement of ethidium from DNA of calf thymus at pH 7.4; type: nucleic-acid assay; conditions: Bos taurus; summary of the method: as §2
Mus musculus [5] = experiment: Evaluated for the antitumor activity against L1210 Murine leukemia at optimum intraperitoneal dose 0.5 of the MTD
Mus musculus [6] = experiment: Evaluated for the antitumor activity against L1210 Murine leukemia at optimum intraperitoneal dose 0.2 of the MTD
Mus musculus [7] = experiment: Evaluated for the antitumor activity against L1210 Murine leukemia at optimum intraperitoneal dose 0.8 of the MTD
Mus musculus [8] = experiment: Evaluated for the antitumor activity against L1210 Murine leukemia at optimum intraperitoneal dose 0.4 of the MTD
Mus musculus [9] = experiment: Evaluated for the antitumor activity against L1210 Murine leukemia at optimum intraperitoneal dose 0.25 of the MTD

| Structure (SMILES) | K app (Calf thymus DNA [1]) | K app (Calf thymus DNA [2]) | rf50 (Calf thymus DNA [3]) | rf50 (Calf thymus DNA [4]) | T/C (Mus musculus [5]) | T/C (Mus musculus [6]) | T/C (Mus musculus [7]) | T/C (Mus musculus [8]) | T/C (Mus musculus [9]) |
| --- | --- | --- | --- | --- | --- | --- | --- | --- | --- |
| COc1ccc2[nH]c3ccc4cc[n+](CCN5CCC(CCCC6CCN(CC[n+]7ccc8ccc9[nH]c%10ccc(OC)cc%10c9c8c7)CC6)CC5)cc4c3c2c1 | 1e+09 | 4e+06 | 0.25 | 2.24 |  |  |  |  |  |
| COc1ccc2[nH]c3ccc4cc[n+](CCCCCCCCCC[n+]5ccc6ccc7[nH]c8ccc(OC)cc8c7c6c5)cc4c3c2c1.[Br-].[Br-] | 3e+06 | 3e+06 | 2.4 | 3 | 124% |  |  |  |  |
| COc1ccc2[nH]c3ccc4c[n+](CCN5CCC(C6CCN(CC[n+]7ccc8c(ccc9[nH]c%10ccc(OC)cc%10c98)c7)CC6)CC5)ccc4c3c2c1.[Cl-].[Cl-] | 5e+08 | 3e+06 | 0.32 | 3.4 |  | 130% |  |  |  |
| COc1ccc2c(c1)c1c3cc[n+](CCN4CCC(C5CCN(CC[n+]6ccc7c(ccc8c7c7cc(OC)ccc7n8C)c6)CC5)CC4)cc3ccc1n2C | 5e+08 | 6e+06 | 0.32 | 1.2 |  |  |  |  |  |
| Cc1c2cc[n+](CCN3CCC(C4CCN(CC[n+]5ccc6c(C)c7[nH]c8ccc(O)cc8c7c(C)c6c5)CC4)CC3)cc2c(C)c2c1[nH]c1ccc(O)cc12 | 1e+08 | 1e+06 |  |  |  |  |  |  |  |
| Oc1ccc2[nH]c3ccc4c[n+](CCN5CCC(C6CCN(CC[n+]7ccc8c(ccc9[nH]c%10ccc(O)cc%10c98)c7)CC6)CC5)ccc4c3c2c1 | 2e+08 | 500000 | 0.5 | 13 |  |  |  |  |  |
| COc1ccc2[nH]c3ccc4cc[n+](CC(O)CN5CCC(C6CCN(CC(O)C[n+]7ccc8ccc9[nH]c%10ccc(OC)cc%10c9c8c7)CC6)CC5)cc4c3c2c1 (stereo not drawn) | 1e+09 | 2e+07 | 0.24 | 0.72 |  |  |  |  |  |
| COc1ccc2c(c1)c1c3c[n+](CCN4CCC(C5CCN(CC[n+]6ccc7ccc8c(c7c6)c6cc(OC)ccc6n8C)CC5)CC4)ccc3ccc1n2C.[Cl-].[Cl-] | 3e+08 | 2e+07 | 0.4 | 0.72 |  |  | 155% |  |  |
| COc1ccc2[nH]c3c(C)c4cc[n+](CCN5CCC(C6CCN(CC[n+]7ccc8c(C)c9[nH]c%10ccc(OC)cc%10c9c(C)c8c7)CC6)CC5)cc4c(C)c3c2c1 | 2e+08 | 1e+06 |  |  |  |  |  |  |  |
| COc1ccc2[nH]c3ccc4cc[n+](CCN(C)CCCCCN(C)CC[n+]5ccc6ccc7[nH]c8ccc(OC)cc8c7c6c5)cc4c3c2c1 | 1e+08 | 8e+06 | 0.8 | 8.4 |  |  |  |  |  |
| COc1ccc2c(c1)c1c3c[n+](CCN4CCCCC4)ccc3ccc1n2C | 1.8e+06 | 300000 | 9.5 | 20 |  |  |  |  |  |
| Oc1ccc2[nH]c3ccc4cc[n+](CCN5CCC(C6CCN(CC[n+]7ccc8ccc9[nH]c%10ccc(O)cc%10c9c8c7)CC6)CC5)cc4c3c2c1.[Cl-].[Cl-] | 5e+08 | 1e+07 | 0.32 | 1.2 |  |  |  | 157% |  |
| COc1ccc2[nH]c3ccc4cc[n+](CCN5CCC(C6CCN(CC[n+]7ccc8ccc9[nH]c%10ccc(OC)cc%10c9c8c7)CC6)CC5)cc4c3c2c1.[Cl-].[Cl-] [DITERCALINIUM CHLORIDE] | 5e+08 | 1e+07 | 0.32 | 0.96 |  |  |  |  | 216% |
| [Cl-].[Cl-].c1ccc2c(c1)[nH]c1ccc3cc[n+](CCN4CCC(C5CCN(CC[n+]6ccc7ccc8[nH]c9ccccc9c8c7c6)CC5)CC4)cc3c12 | 3e+08 | 5e+06 | 0.4 | 1.4 | 121% |  |  |  |  |
